TLR4-MyD88 BLA: blocks binding of human TLR4 to MyD88. hit rate 0.18% among 200,000. O00206+Q99836. HeLa CL3-4 TLR4/MyD88 BLA complementation, FRET ratio. AID 861. inhibition, % at 8.4 µM; in the data active means inhibition above about 25%;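 further: 0% = vehicle and 100% = reference inhibitor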
MC4R ag barr: agonists of human melanocortin 4 receptor (MC4R) beta-arrestin. P32245. U2OS MC4R beta-arrestin complementation, luminescence; percent of melanotan II response, DMSO zero. activation, % at 8.9 µM. hit rate 0.98% among 360,000;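 active means activation above a per-plate cutoff, the mean activation of sample wells on that plate plus 3 SD, cut at about 8% in these data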
NTR1 ag: agonists of human neurotensin receptor NTR1; AID 493036; NTR1-U2OS beta-arrestin-GFP spot imaging, agonist mode; activation, % at 20 µM; P30989; hit rate 0.17% among 330,000;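 active means activation at or above 40% of the spot to cytoplasm intensity ratio, with at least 20 cells analyzed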;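 further: 0% = DMSO without peptide and 100% = 100 nM NTR1 peptide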
MC4R antag cAMP: antagonists of human melanocortin 4 receptor (MC4R); hit rate 0.48% among 360,000; AID 540295; inhibition, % at 6.5 µM; MC4R-expressing cells, MTII-stimulated cAMP, LANCE TR-FRET; P32245;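 active means inhibition above its plate's cutoff, the mean of tested wells on that plate plus 3 SD, cut at about 29% in these data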;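 further: 0% = Melanotan II alone and 100% = Melanotan II plus saturating MCL0020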
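system = U2OS cells with stable human MC4R expression | also added = Melanotan II challenge after compound preincubation | dosing = one concentration, 6.5 µM nominal | incubation = compound 30 min, challenge 1 h, detection 1 h | measured by = TR-FRET with Eu-cAMP and labeled anti-cAMP, 671 nm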
TLR9-MyD88 block: inhibitors of human TLR9-MyD88 binding. Q9NR96+Q99836. CHO BLA complementation TLR9-MyD88, CCF4 FRET ratio. inhibition, % at 4.98 µM. hit rate 0.21% among 340,000. AID 504734;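 active means inhibition above the mean over all tested compounds plus 3 SD, cut at about 21% in these data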;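 further: 0% = DMSO only wells and 100% = clavulanate BLA inhibitor control wells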
NOD2 RIPK2 PPI: inhibitors of human NOD2-RIPK2 interaction | hit rate 0.38% among 360,000 | O43353 | inhibition, % at 4.98 µM | CHO BLA complementation NOD2-RIPK2, CCF4 ratio; in the data active means inhibition above about 21%;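 further: 0% = vehicle only and 100% = reference blocker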
Target sequence (O43353 whole entry, looked up): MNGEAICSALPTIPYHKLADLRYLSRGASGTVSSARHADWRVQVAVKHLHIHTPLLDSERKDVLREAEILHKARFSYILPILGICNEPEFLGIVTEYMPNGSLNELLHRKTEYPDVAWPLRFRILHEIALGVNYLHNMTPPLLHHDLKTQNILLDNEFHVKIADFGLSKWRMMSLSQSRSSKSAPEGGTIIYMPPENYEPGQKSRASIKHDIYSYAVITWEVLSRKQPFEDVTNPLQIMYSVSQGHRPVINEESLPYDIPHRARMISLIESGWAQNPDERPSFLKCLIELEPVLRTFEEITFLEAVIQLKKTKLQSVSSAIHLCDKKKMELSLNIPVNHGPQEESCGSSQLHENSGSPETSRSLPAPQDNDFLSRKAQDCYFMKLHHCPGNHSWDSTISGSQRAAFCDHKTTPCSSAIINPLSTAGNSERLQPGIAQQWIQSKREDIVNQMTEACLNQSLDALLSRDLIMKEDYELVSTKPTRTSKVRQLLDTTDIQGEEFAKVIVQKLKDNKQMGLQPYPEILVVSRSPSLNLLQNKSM
Starred values were filed as active, the others as inactive; . = no result shown. Compounds with a hit are over-represented: about 1.9% of the library has one in this group of screens.

SMILES	TLR4-MyD88 BLA	MC4R ag barr	NTR1 ag	MC4R antag cAMP	TLR9-MyD88 block	NOD2 RIPK2 PPI
Cc1cc(S(=O)(=O)Nc2c(NC3CCCCC3)c3ccccc3oc2=O)ccc1F	.	8.4*	4.6	5.6	-9.2	-7.0
COC(=O)[C@]12CCCCC=C1N(Cc1cccc3ccccc13)C(=O)[C@H](CC(=O)NCc1cccc(C(F)(F)F)c1)C2	.	.	.	.	.	-0.9
Cc1nc(N/N=C/c2ccc(Br)cc2)cc(N2CCOCC2)n1	.	8.3*	2.5	11.3	-7.3	8.6
CCCCCCc1cc2cc(S(=O)(=O)c3ccc(F)c(Cl)c3)c(=O)oc2cc1O	-21.4	8.8*	6.5	4.0	-9.4	11.9
Cc1ccsc1CN(C(=O)c1ccccc1)C1CCS(=O)(=O)C1 (stereo not drawn)	.	-2.0	0.0	5.7	-2.0	-8.2
CC(C)Cn1c(N)c(C(=O)CSc2ncccn2)c(=O)n(C)c1=O	.	-2.6	0.7	-9.4	7.5	-3.4
Cc1cc2oc(C(=O)Nc3ccc(S(N)(=O)=O)cc3)c(C)c2cc1Cl	19.6	8.4*	-1.8	-2.2	-1.3	5.5
CC1(C)OC2OC3C(CNCCO)OC(c4ccccc4)OC3C2O1 (stereo not drawn)	.	-1.7	.	10.1	-3.3	-2.1
CCCN1C(=O)/C(=C/c2c(N3CCNC(=O)C3CC(=O)OCC)nc3c(C)cccn3c2=O)SC1=S (stereo not drawn)	.	-0.1	0.2	28.9*	3.0	-4.8
COc1ccc(C(=O)COC(=O)C2CCCN2C(=O)C23CC4CC(CC(C4)C2)C3)cc1 (stereo not drawn)	-3.6	-0.6	0.9	1.6	0.8	-8.3
CCOc1ccc(N2C(=O)/C(=C/c3cccs3)N(CC(=O)OC)C2=S)cc1	-3.2	20.0*	1.2	3.9	7.8	7.6
COc1ccccc1N1C(=O)c2ccccc2NC1c1ccncc1 (stereo not drawn)	-1.2	-1.5	1.5	3.3	0.0	-14.3
C#CCOCCOCCOCCNc1nc(N2CCN(C(=O)CCCCCCCCCCNC(=O)[C@@H](CCSC)n3cc(CCO)nn3)CC2)nc(N2CCN(C(=O)CCCCCCCCCCNC(=O)[C@H](CCCN=C(N)N)n3cc(C[C@@H](C)CC)nn3)CC2)n1	.	-0.5	7.6	60.0*	-0.8	41.3*
O=C1N(Nc2ccccc2)C(c2ccc(Br)cc2)C12CCCC2 (stereo not drawn)	3.5	4.3	14.2	13.5	-10.7	-18.1
CC1(C(=O)NS(=O)(=O)C2CC2)CCCN(C(=O)c2ccc(F)cc2Cl)C1 (stereo not drawn)	.	2.5	.	11.6	.	1.9
CCOc1cccc2sc(N(CCCN(C)C)C(=O)c3ccc(S(=O)(=O)N(CC)Cc4ccccc4)cc3)nc12	.	3.0	52.2*	6.0	-5.7	6.5
CCCCCCN1C[C@@H](O)[C@H](n2cc(-c3ccc(F)cc3)nn2)C[C@@H]1c1ccccc1	.	5.4	.	12.6	5.4	-12.6
CCN1CCN(CCNC(=O)c2ccc(/C=C3/Sc4ccccc4N(Cc4ccccc4C)C3=O)cc2)CC1	10.9	8.9*	.	-1.7	10.6	11.6
COc1ccc(CCNC(=O)CCCCCN2C(=O)[C@@H]3Cc4ccccc4CN3C2=O)cc1OC	.	-1.3	0.7	-1.2	-3.4	-5.6
O=C(Nc1cc(C(F)(F)F)ccc1Cl)C1CCN(c2nnc(-n3cccc3)s2)CC1	-3.5	8.6*	.	2.1	-6.5	5.3
COc1ccc(/C=N/Nc2nc(N3CCCCC3)nc(N3CCCCC3)n2)cc1[N+](=O)[O-]	-20.9	0.4	4.2	25.0	-1.2	-13.4
Cc1ccc(C(=O)NCC(=O)OC2CCCCC2=O)cc1C (stereo not drawn)	.	-1.6	4.0	8.2	-3.7	-3.4
CC(=O)Nc1cccc(NC(=O)CCCC2CCCCC2)c1	.	-1.2	1.0	5.7	-9.4	0.4
Cc1ccc(S(=O)(=O)NC(=O)C2(C)CCN2C(=O)c2cccc(F)c2)nc1 (stereo not drawn)	.	0.5	.	1.6	.	2.2
CCc1ccc(NC(=O)CCc2nc3cccnc3n2Cc2ccc(OC)cc2)cc1	-4.9	8.5*	-0.3	7.4	-5.1	-13.5
SMILES	TLR4-MyD88 BLA	MC4R ag barr	NTR1 ag	MC4R antag cAMP	TLR9-MyD88 block	NOD2 RIPK2 PPI
O=C(OCc1ccc(Br)cc1)c1cnc(Cl)c(Cl)c1	.	-1.6	14.0	33.3*	-1.3	-1.5
O=C1NC(=O)c2cc(Br)cc3cccc1c23	10.0	8.9*	0.2	-10.0	-4.2	-8.0
OC(c1ccc(-c2ccccc2)cc1)c1ncc(-c2ccc(C(F)(F)F)cc2)[nH]1 (stereo not drawn)	.	9.5*	.	10.8	.	8.9
COc1ccc(C(C)=O)cc1CC(=O)Nc1ccc2c(c1)CCC2	.	-2.0	1.6	6.5	-1.3	-6.8
COc1cccc(-c2ncc3ccccc3c2COC(=O)CCC(=O)O)c1	.	0.0	1.0	6.3	-0.6	4.3
O=C(NCC1CCCCC1)c1ccc2sc([C@H]3C[C@H](O)[C@@H](CO)O3)nc2c1	.	-0.8	.	8.2	.	-10.2
CCOC(=O)c1c(C)n(OCc2ccccc2)c2ccc3nonc3c12	7.5	8.8*	5.8	0.6	1.9	-10.7
O=C(OCCOc1ccc(Br)cc1)c1ccc(Cl)nc1	-13.4	9.2*	-0.5	25.9	-2.2	-4.5
CCCCNC(=O)Nc1cc(C(=O)OC)ccc1Cl	0.4	-1.6	-0.5	4.8	-1.0	4.9
Nc1ccn(C2OC(CO)C(O)C2F)c(=O)n1 (stereo not drawn)	.	.	.	.	.	0.3
COc1ccc(N2C(=O)[C@@H]3[C@H](C2=O)[C@H]2C=CC=NN2[C@@H]3C(=O)Nc2ccc(Cl)cc2)cc1	.	-2.4	0.8	29.3*	.	1.2
CCCC(=O)N1CCN(c2ccc(NC(=O)c3ccc([N+](=O)[O-])o3)cc2Cl)CC1	-2.7	-3.0	.	-11.9	2.9	26.6*
FC(F)(F)c1cc(CCN2CCNC[C@@H]2CC2CCCCC2)cc(C(F)(F)F)c1	.	8.7*	11.7	1.0	3.1	3.7
O=C(COc1cccc2ccccc12)N1CCN(c2ccccn2)CC1	0.9	-1.3	3.0	-7.7	-1.1	-9.5
C#CCOCCOCCOCCNc1nc(N2CCN(C(=O)CCCCCCCCCCNC(=O)[C@H](CCCCN)n3cc(C[C@@H](C)CC)nn3)CC2)nc(N2CCN(C(=O)CCCCCCCCCCNC(=O)[C@H](CCCN=C(N)N)n3cc(C[C@@H](C)CC)nn3)CC2)n1	.	-2.1	0.8	83.1*	34.0*	73.3*
Cc1cc(Cl)ccc1OC(C)C(=O)NCCCCc1ccccc1 (stereo not drawn)	0.6	9.0*	8.4	14.5	-14.2	5.9
